ChEMBL document CHEMBL1131187, “Synthesis, activity, and molecular modeling of new 2, 4-dioxo-5-(naphthylmethylene)-3-thiazolidineacetic acids and 2-thioxo analogues as potent aldose reductase inhibitors” (J Med Chem, 1998)

target: Aldo-keto reductase family 1 member B1 (Bos taurus, UniProt P16116); experiment: Evaluated in vitro for the inhibition of Aldose reductase.; format: functional
In short: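 Partially purified enzyme from beef lenses homogenized in 96 mM phosphate buffer pH 6.2 at 4 °C; supernatant after 1 h centrifugation at 4 °C. Assay at 37 °C in 96 mM phosphate pH 6.2 with NADPH (0.18 mM) and DL-glyceraldehyde (1 mM). Reaction started with NADPH; A340 decrease followed. Blanks included. Four concentrations, five measures each; IC50 by linear regression of % inhibition vs log concentration.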

Going from O=C(O)CN1C(=O)S/C(=C\c2cc3ccccc3cc2Br)C1=O to O=C(O)CN1C(=O)/C(=C/c2cc3ccccc3cc2Br)SC1=S, the IC50 falls from 153 nM to 15 nM (10-fold). The second is the more potent here.

Compared with O=C(O)CN1C(=O)/C(=C/c2ccc3ccccc3c2[N+](=O)[O-])SC1=S, O=C(O)CN1C(=O)/C(=C/c2ccc3ccccc3c2Br)SC1=S is 7.2-fold lower in IC50: 79 nM for the first, 11 nM for the second. The second is the more potent here.

Compared with COc1cc2ccccc2cc1/C=C1\SC(=S)N(CC(=O)O)C1=O, COc1cc2ccccc2cc1/C=C1\SC(=O)N(CC(=O)O)C1=O is 6.4-fold higher in IC50: 20 nM for the first, 128 nM for the second.

Compared with O=C(O)Cc1nn(Cc2ccc(Br)cc2F)c(=O)c2ccccc12 [PONALRESTAT], O=C(O)CN1C(=O)S/C(=C\c2ccc3ccccc3c2Br)C1=O is 7.3-fold higher in IC50: 7 nM for the first, 51 nM for the second. The first is the more potent here.

Compared with COc1ccc2cc(/C=C3\SC(=S)N(CC(=O)O)C3=O)ccc2c1, COc1ccc2cc(/C=C3\SC(=O)N(CC(=O)O)C3=O)ccc2c1 is 1.5-fold higher in IC50: 67 nM for the first, 101 nM for the second. The first is the more potent here.

Compared with O=C(O)CN1C(=O)S/C(=C\c2ccc3ccccc3c2)C1=O, O=C(O)CN1C(=O)/C(=C/c2ccc3ccccc3c2)SC1=S is 2.8-fold lower in IC50: 269 nM for the first, 96 nM for the second.

Compared with COc1c(/C=C2\SC(=O)N(CC(=O)O)C2=O)ccc2ccccc12, COc1c(/C=C2\SC(=S)N(CC(=O)O)C2=O)ccc2ccccc12 is 17-fold lower in IC50: 150 nM for the first, 9 nM for the second. The second is the more potent here.

O=C(O)CN1C(=O)S/C(=C\c2cc3ccccc3cc2Cl)C1=O showed an IC50 of 48 nM.
